Tests used:
[1] = folding enthalpy; higher = less favourable; fluorescence melt of hairpins on a sequencing array, two-state fit; conditions: sodium 0.088 M
Method in brief: (§1)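 On a sequenced MiSeq flow cell, library hairpins with annealed Cy3 and quencher oligos were imaged for Cy3 fluorescence in 2.5 °C steps up to 60 °C, in 50 mM Na-HEPES pH 8.0, 25 mM NaCl. Normalisation used pre-quench Cy3 and control constructs. Bootstrapped two-state fits gave melting temperature and folding enthalpy, combined by inverse variance across four replicates and with fitted temperatures raised by 9.35 °C to match UV melts.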

[2] = melting temperature; fluorescence melt of hairpins on a sequencing array, two-state fit, raised by 9.35 °C to match UV melts; conditions: sodium 0.088 M
Method in brief: as §1

GGTTGAGGAAACTCGATC (.(.(((....))).).)
folding enthalpy [1]: -16.8 kcal/mol
Tm [2]: 29.8 °C

GATAGCGAAAGCTATC ((((((....))))))
folding enthalpy [1]: -33 kcal/mol
Tm [2]: 61.3 °C

GCAAGCGAAAGCTCGTGC ((((((....)))..)))
folding enthalpy [1]: -15.1 kcal/mol
Tm [2]: 37.4 °C

GTTCCACGAAAGTGCAAC (((.(((....))).)))
folding enthalpy [1]: -16.9 kcal/mol
Tm [2]: 33.5 °C

GCTCGTCGAAAGACTAGC (((.(((....))).)))
folding enthalpy [1]: -39 kcal/mol
Tm [2]: 49 °C

GCCCCCGGAAACAGGGGC (((((.(....).)))))
folding enthalpy [1]: -35 kcal/mol
Tm [2]: 56.7 °C

GTTCTTCGAAAGAATAAC (((.(((....))).)))
folding enthalpy [1]: -15.6 kcal/mol
Tm [2]: 33.6 °C

GATCGATGGCTCGATC ((((((....))))))
folding enthalpy [1]: -34 kcal/mol
Tm [2]: 50.2 °C

GATCGGACTTCCGATC ((((((....))))))
folding enthalpy [1]: -42.3 kcal/mol
Tm [2]: 57.2 °C

GTGCGTGGAAACACGTGC (..((((....))))..)
folding enthalpy [1]: -18.4 kcal/mol
Tm [2]: 51.5 °C

GTGTAAGGAAACTTACGC (.(((((....))))).)
folding enthalpy [1]: -25.7 kcal/mol
Tm [2]: 45.3 °C

GTGCGACGAAAGTCTCAC (((.(((....))).)))
folding enthalpy [1]: -41.1 kcal/mol
Tm [2]: 50.5 °C

GACAGCGGAAACACTGTC (((((.(....).)))))
folding enthalpy [1]: -33.4 kcal/mol
Tm [2]: 46.6 °C

CAATCCGAAAGGCTTG (((.((....)).)))
folding enthalpy [1]: -17 kcal/mol
Tm [2]: 34.7 °C

GATTCTGGAAACAGGATC (((.(((....))).)))
folding enthalpy [1]: -37.1 kcal/mol
Tm [2]: 42.7 °C

GCCTTCCGAAAGGATGGC (((.(((....))).)))
folding enthalpy [1]: -42.1 kcal/mol
Tm [2]: 62 °C

GGCGGTGGAAACACCACC ((.((((....)))).))
folding enthalpy [1]: -27.5 kcal/mol
Tm [2]: 53 °C

GTCCTTGGAAACAGGGAC ((((.((....)).))))
folding enthalpy [1]: -33 kcal/mol
Tm [2]: 46.4 °C

GCGTTCCCACGC ((((....))))
folding enthalpy [1]: -23.4 kcal/mol
Tm [2]: 51.9 °C

GCGTAGCGAAAGCCTCGC (((..((....))..)))
folding enthalpy [1]: -10.8 kcal/mol
Tm [2]: 44.1 °C

GTTGATGAAAATCAAC ((((((....))))))
folding enthalpy [1]: -33.9 kcal/mol
Tm [2]: 52.4 °C

GAAGACGAAAGTCCGTTC ((((((....)))..)))
folding enthalpy [1]: -8.8 kcal/mol
Tm [2]: 27.6 °C

GCGTCACCACGC ((((....))))
folding enthalpy [1]: -22.7 kcal/mol
Tm [2]: 53 °C

GTTTCCGAAAGGACAAAC ((((((....)))..)))
folding enthalpy [1]: -9.58 kcal/mol
Tm [2]: 26.1 °C

GGTCTATCGAAAGATACC (((..(((....))))))
folding enthalpy [1]: -10.3 kcal/mol
Tm [2]: 25.8 °C

GGTCCGTCGAAAGACACC (((..(((....))))))
folding enthalpy [1]: -14.1 kcal/mol
Tm [2]: 27.5 °C

GATCAGGCCACTGATC ((((((....))))))
folding enthalpy [1]: -36.4 kcal/mol
Tm [2]: 60.8 °C

GTTCTTGGAAACAGGAAC ((((.((....)).))))
folding enthalpy [1]: -34.1 kcal/mol
Tm [2]: 39.9 °C

GATCTAATTGTAGATC ((((((....))))))
folding enthalpy [1]: -33 kcal/mol
Tm [2]: 38.8 °C

GAACAGGGAAACCTGTCC (.(((((....))))).)
folding enthalpy [1]: -16.1 kcal/mol
Tm [2]: 35.1 °C

GCGAAGTCTCGC ((((....))))
folding enthalpy [1]: -14.2 kcal/mol
Tm [2]: 47.7 °C

GGCCACGAAAGTGCTGCC ((((((....)))..)))
folding enthalpy [1]: -20.4 kcal/mol
Tm [2]: 48.8 °C

GGCAAAACGAAAGTTGCC (((..(((....))))))
folding enthalpy [1]: -38.6 kcal/mol
Tm [2]: 52.7 °C

GGAGACGAAAGTCTTTCC ((((((....)))..)))
folding enthalpy [1]: -10.9 kcal/mol
Tm [2]: 32.6 °C

GATCTCTGGGGAGATC ((((((....))))))
folding enthalpy [1]: -41.2 kcal/mol
Tm [2]: 56.4 °C

GATACCGGAAACGGTACC (.(((((....))))).)
folding enthalpy [1]: -13.6 kcal/mol
Tm [2]: 38.8 °C

GCGCCTTCGAAAGAACGC (((..(((....))))))
folding enthalpy [1]: -19.2 kcal/mol
Tm [2]: 38.6 °C

GGTGCCGGAAACGACACC ((((.((....)).))))
folding enthalpy [1]: -44.9 kcal/mol
Tm [2]: 54.6 °C

GCAGTGCGAAAGCTATGC (((..((....))..)))
folding enthalpy [1]: -17.1 kcal/mol
Tm [2]: 55.1 °C

GGACTCGAAAGAGTTCC ((((((....))).)))
folding enthalpy [1]: -21.2 kcal/mol
Tm [2]: 50.3 °C

GACTCAGGAAACTGAGCC (.(((((....))))).)
folding enthalpy [1]: -16.5 kcal/mol
Tm [2]: 43.6 °C

GAGCCCGAAAGGGCCCTC ((((((....)))..)))
folding enthalpy [1]: -9.76 kcal/mol
Tm [2]: 47.6 °C

GTTCAAGGAAACTTGGAC ((.((((....)))).))
folding enthalpy [1]: -20.7 kcal/mol
Tm [2]: 43.7 °C

GCCAGCGAAAGCTCAGGC ((((((....)))..)))
folding enthalpy [1]: -30.4 kcal/mol
Tm [2]: 49.9 °C

CGTGCGGAAACGCGAACG ((((((....)))..)))
folding enthalpy [1]: -23.3 kcal/mol
Tm [2]: 47.6 °C

GTGAGCGAAAGCTTCCAC ((((((....)))..)))
folding enthalpy [1]: -15.2 kcal/mol
Tm [2]: 28.7 °C

GCCTATCGAAAGATGGC (((.(((....))))))
folding enthalpy [1]: -30.9 kcal/mol
Tm [2]: 50.9 °C

GTAAACGAAAGTTACTAC ((((((....)))..)))
folding enthalpy [1]: -17.6 kcal/mol
Tm [2]: 34.8 °C

GTATATGAAAATATAC ((((((....))))))
folding enthalpy [1]: -23.7 kcal/mol
Tm [2]: 39.1 °C

GATGCCGGAAACGACATC ((((.((....)).))))
folding enthalpy [1]: -38.3 kcal/mol
Tm [2]: 48.2 °C

GCCAAGCGAAAGCGGGGC (((..((....))..)))
folding enthalpy [1]: -28.6 kcal/mol
Tm [2]: 68.3 °C

CTAAGGAAACTTAG (((((....)))))
folding enthalpy [1]: -10.7 kcal/mol
Tm [2]: 29.8 °C

GTTGCAGGAAACTACAAC ((((.((....)).))))
folding enthalpy [1]: -27.6 kcal/mol
Tm [2]: 37 °C

GTTTACGCGAAAGCGAAC (((..(((....))))))
folding enthalpy [1]: -9.1 kcal/mol
Tm [2]: 31.8 °C

GATCGGGAAGCCGATC ((((((....))))))
folding enthalpy [1]: -37.9 kcal/mol
Tm [2]: 59.6 °C

GGTCACCGAAAGGTAACC (((.(((....))).)))
folding enthalpy [1]: -27.5 kcal/mol
Tm [2]: 48.4 °C

GCTGGGCGAAAGCACCGC ((.(.((....)).).))
folding enthalpy [1]: -20.7 kcal/mol
Tm [2]: 52.7 °C

GTTTTGACGAAAGTCAAC (((..(((....))))))
folding enthalpy [1]: -11.5 kcal/mol
Tm [2]: 34.6 °C

GTGGCGGGAAACCGCTGC (..((((....))))..)
folding enthalpy [1]: -15.4 kcal/mol
Tm [2]: 47.9 °C

GGACCCCGAAAGGGCTCC (((.(((....))).)))
folding enthalpy [1]: -16.3 kcal/mol
Tm [2]: 48.6 °C

GACCTCGGAAACAAGGTC (((((.(....).)))))
folding enthalpy [1]: -32.1 kcal/mol
Tm [2]: 40.9 °C

GTGGGCGAAAGCCATCAC ((((((....)))..)))
folding enthalpy [1]: -11.4 kcal/mol
Tm [2]: 39.7 °C

GGAAGGGCGAAAGCCTCC (((..(((....))))))
folding enthalpy [1]: -11.2 kcal/mol
Tm [2]: 41.1 °C

GATCGCGAGTGCGATC ((((((....))))))
folding enthalpy [1]: -33.8 kcal/mol
Tm [2]: 66.3 °C

GATCGATATCTCGATC ((((((....))))))
folding enthalpy [1]: -36 kcal/mol
Tm [2]: 51 °C

GAGATCGGAAACGACCTC (((.(((....))).)))
folding enthalpy [1]: -29.8 kcal/mol
Tm [2]: 42.5 °C

GATCGGCCTCCGATC ((((((...))))))
folding enthalpy [1]: -34.3 kcal/mol
Tm [2]: 59.4 °C

GCCTCGCGAAAGCGTCGC ((..(((....)))..))
folding enthalpy [1]: -12.2 kcal/mol
Tm [2]: 43.1 °C

GCAGCCGAAAGGCATTGC ((((((....)))..)))
folding enthalpy [1]: -15.6 kcal/mol
Tm [2]: 41.5 °C

GGCCCGACGAAAGTCGCC (((..(((....))))))
folding enthalpy [1]: -8.24 kcal/mol
Tm [2]: 35.2 °C

GCTGGACGAAAGTCAGC (((.(((....))))))
folding enthalpy [1]: -30.6 kcal/mol
Tm [2]: 56.1 °C

GCTCTCGAAAGAGACAGC ((((((....)))..)))
folding enthalpy [1]: -17.8 kcal/mol
Tm [2]: 35.9 °C

GATCGAAATGTCGATC ((((((....))))))
folding enthalpy [1]: -36.8 kcal/mol
Tm [2]: 48.7 °C

GGATACCGAAAGGTTCC (((.(((....))))))
folding enthalpy [1]: -25.6 kcal/mol
Tm [2]: 49.3 °C

GGTGAATCGAAAGATACC (((..(((....))))))
folding enthalpy [1]: -16.8 kcal/mol
Tm [2]: 29.8 °C

GATCGGCAATCCGATC ((((((....))))))
folding enthalpy [1]: -44.7 kcal/mol
Tm [2]: 55 °C

GATTCTGGAAACGGAATC (((((.(....).)))))
folding enthalpy [1]: -37.2 kcal/mol
Tm [2]: 44.4 °C

TCTGAGAAATCAGA (((((....)))))
folding enthalpy [1]: -11.1 kcal/mol
Tm [2]: 33.4 °C

GTATGCGAAAGCACATAC ((((((....)))..)))
folding enthalpy [1]: -11.2 kcal/mol
Tm [2]: 31.8 °C

GAGTGGGAAACCACTC ((((((....))))))
folding enthalpy [1]: -33.6 kcal/mol
Tm [2]: 60.7 °C

GGCCTCGAAAGAGAAGCC ((((((....)))..)))
folding enthalpy [1]: -26 kcal/mol
Tm [2]: 47.9 °C

GCTTCAGGAAACTGAAGC (((((((....)))))))
folding enthalpy [1]: -32.9 kcal/mol
Tm [2]: 66 °C

GTGGATTCGAAAGAACAC (((..(((....))))))
folding enthalpy [1]: -17.4 kcal/mol
Tm [2]: 32 °C

GATCAGCGAAAGCTCATC (((.(((....))).)))
folding enthalpy [1]: -13 kcal/mol
Tm [2]: 29.8 °C

GATCTATGTTAGATC ((((((...))))))
folding enthalpy [1]: -27.7 kcal/mol
Tm [2]: 41.3 °C

GCTGTAACGAAAGTTAGC (((..(((....))))))
folding enthalpy [1]: -20.5 kcal/mol
Tm [2]: 35 °C

GGATCCGAAAGGATATCC ((((((....)))..)))
folding enthalpy [1]: -15.2 kcal/mol
Tm [2]: 40.7 °C

GAGTATCCGAAAGGACTC (((..(((....))))))
folding enthalpy [1]: -14.2 kcal/mol
Tm [2]: 29.2 °C

GTGCATGGAAACATGTAC ((.((((....)))).))
folding enthalpy [1]: -31.7 kcal/mol
Tm [2]: 48.7 °C

GCGAGGCGAAAGCTTGGC ((.(.((....)).).))
folding enthalpy [1]: -12.1 kcal/mol
Tm [2]: 46.1 °C

GTCATACGAAAGTAGGAC (((.(((....))).)))
folding enthalpy [1]: -29.3 kcal/mol
Tm [2]: 53.9 °C

GATTGAGGAAACTCGATC (((.(((....))).)))
folding enthalpy [1]: -33.1 kcal/mol
Tm [2]: 43.2 °C

Source: the array DNA melting data of Ke et al. (doi:10.1101/2024.01.08.574731)
